ABHD5-PLIN5 inh: ABHD5-PLIN5 interaction inhibitors, primary screen, cell lysate, split luciferase complementation, luminescence; actives 0.78% (n = 360,000); inhibition, % at 4 µM; Split G. princeps luciferase complementation, 4 h;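 active = inhibition above the mean inhibition across every tested compound plus 3 SD, cut at about 22% in these data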
PfG6PD inh: PfG6PD enzyme inhibitors, primary screen, biochemical, fluorescence intensity, uHTS; glucose-6-phosphate dehydrogenase-6-phosphogluconolactonase (Plasmodium falciparum 3D7); PfGluPho enzyme, NADPH resazurin-diaphorase fluorescence; inhibition, % at 20 µM; actives 0.78% (n = 350,000); AID 504690, 2011;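 active = inhibition reaching at least a set limit at 20 µM in the primary screen, cut at about 59% in these data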
MC4R barr agon: MC4R agonists recruiting beta-arrestin, primary screen, cell-based, luminescence, agonist arm of biased-ligand search; Melanocortin receptor 4 (Homo sapiens), P32245; U2OS MC4R beta-arrestin complementation; percent of melanotan II response, DMSO zero; activation, % at 8.9 µM; actives 0.98% (n = 360,000);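 active = activation above a per-plate cutoff, the mean activation of sample wells on that plate plus 3 SD, cut at about 8% in these data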
Target sequence (P32245 whole entry, looked up): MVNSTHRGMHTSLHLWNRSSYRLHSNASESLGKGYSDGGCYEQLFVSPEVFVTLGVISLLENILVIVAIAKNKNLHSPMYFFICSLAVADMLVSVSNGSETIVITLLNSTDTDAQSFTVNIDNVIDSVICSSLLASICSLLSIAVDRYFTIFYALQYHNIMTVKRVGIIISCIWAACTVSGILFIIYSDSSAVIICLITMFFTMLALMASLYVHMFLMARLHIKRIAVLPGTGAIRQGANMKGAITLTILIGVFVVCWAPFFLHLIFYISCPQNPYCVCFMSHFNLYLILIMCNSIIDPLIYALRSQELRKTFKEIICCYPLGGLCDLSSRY
B2AR ag: beta2AR agonists driving receptor internalization, primary screen, cell-based, FAP fluorogen, flow cytometry; Beta-2 adrenergic receptor (Homo sapiens), P07550; Am2.2-beta2AR cells; response, % (concentration not given with the values); actives 0.43% (n = 340,000); AID 504454, 2011;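 active = response above a set limit, near 3 SD of response in nonfluorescent compounds, cut at about 42% in these data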
MC4R antagonist: MC4R antagonists of cAMP signaling, primary screen, cell-based, TR-FRET, antagonist arm of biased-ligand search; Melanocortin receptor 4 (Homo sapiens), P32245; MC4R-expressing cells, MTII-stimulated cAMP, LANCE TR-FRET; inhibition, % at 6.5 µM; actives 0.48% (n = 360,000); AID 540295, 2011;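 active = inhibition above its plate's cutoff, the mean of tested wells on that plate plus 3 SD, cut at about 29% in these data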
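System: U2OS-MC4R stable cell line; Technique: Eu-cAMP/anti-cAMP TR-FRET, emission 671 nm; Repeats: single well per compound; Also added: Melanotan II; Dosing: one concentration, 6.5 µM nominal; Schedule: 30-min compound, 1-h challenge, 1-h detection, room temperature.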
Hits are given with their value; - = inactive; . = no result shown. Compounds with a hit are over-represented: about 3% of the library has one in this group of screens.

SMILES | ABHD5-PLIN5 inh | PfG6PD inh | MC4R barr agon | B2AR ag | MC4R antagonist
Cc1ccc(NC(=O)COC(=O)CCC2CCCC2)c(Br)c1 | - | - | - | - | -
O=C(/C=C/c1ccccc1)c1ccccn1 | 23 | - | - | - | -
COc1ccc(Cl)cc1Nc1nc(C)nc2c1nnn2Cc1ccccc1 | - | - | - | - | -
CCN(CC(=O)Nc1c(C(=O)OC)[nH]c2ccccc12)c1ccc2c(c1)OCO2 | - | - | - | - | -
COC(=O)c1ccc(C2C(Oc3ccccc3)C(=O)N2CCc2ccc(OC)c(OC)c2)cc1 (centres undefined) | - | - | 8.9 | - | -
O=c1c2c3nc4ccccc4nc3n(-c3ccc4c(c3)OCCO4)c2ncn1C1CCCC1 | - | - | - | 53 | -
Cc1cc(-c2nnc(SCC(=O)Nc3nc(-c4ccc(Cl)cc4)cs3)o2)no1 | - | - | - | - | -
O=Cc1ccc(-c2ccccc2C(=O)O)o1 | - | - | - | - | -
COc1ccc(-c2cc(-c3ccccc3)c(C#N)c(S(C)=O)n2)cc1 (centres undefined) | - | - | - | 44 | -
COc1ccc(-c2cc(C(=O)NCC(c3ccco3)N(C)C)c3ccccc3n2)cc1OC (centres undefined) | - | - | - | - | -
O=[N+]([O-])c1ccc(N=Nc2c(Cl)cc(O)cc2Cl)cc1 | - | - | - | 55 | -
C#CCOCCOCCOCCNc1nc(N2CCN(C(=O)CCCCCCCCCCNC(=O)Cn3cc(CCCCCN)nn3)CC2)nc(N2CCN(C(=O)CCCCCCCCCCNC(=O)[C@H]([C@@H](C)CC)n3cc(CCCCN=C(N)N)nn3)CC2)n1 | 58 | - | - | - | -
COc1ccc(N2CC(NC(=O)N3CCN(C(=O)c4ccco4)CC3)CC2=O)cc1OC (centres undefined) | - | - | - | - | -
O=C(c1ccco1)N1N=C2CCCCCC2C1(O)C(F)(F)F (centres undefined) | - | - | - | - | -
CN(Cc1ccccc1Br)C(=O)CSc1nnnn1C1CC1 | - | - | - | - | -
CCOc1ccc(/C=C/C(=O)Nc2ccccc2C(F)(F)F)cc1 | - | - | 8.8 | - | -
CCOC(=O)CSc1nc2c(sc(=S)n2-c2ccccc2)c(=O)n1-c1ccc(OC)cc1OC | - | 65 | - | - | -
CCCCCCNC(=O)N[C@@H](C(=O)NCCC[C@H]1CN2C(=NC[C@@H]2Cc2ccccc2)N1CCc1cccc(OC)c1)C(C)C | . | 64 | . | . | .
COc1ccc(OC)c(NC(=O)NC2CCCc3ccccc32)c1 (centres undefined) | - | - | - | - | -
COc1cccc(CC(NC(C)=O)C(=O)NC2CCN(C(=O)c3ccncc3)CC2)c1OC (centres undefined) | - | - | - | - | -
Cc1ccc(C(=O)OCC(=O)Nc2cccc(S(=O)(=O)N3CCCCC3)c2)s1 | - | - | - | . | -
Cn1cccc1C(=O)OCC(=O)Nc1sccc1C#N | - | - | - | - | -
COc1ccc(Cl)cc1C(=O)OCC(=O)NC(=O)c1cccn1C | - | - | - | - | -
COc1cccc(/C=N/N2CCN(c3ccncc3S(=O)(=O)N3CCCCC3)CC2)c1 | - | - | - | 75 | -
O=c1[nH]c2ccc(Cl)cc2c(-c2ccccc2)c1[N+](=O)[O-] | - | - | 9.3 | - | -
SMILES | ABHD5-PLIN5 inh | PfG6PD inh | MC4R barr agon | B2AR ag | MC4R antagonist
C#CCOCCOCCOCCNc1nc(N2CCN(C(=O)CCCCCCCCCCNC(=O)[C@H](CCCCN)n3cc(C)nn3)CC2)nc(N2CCN(C(=O)CCCCCCCCCCNC(=O)[C@H](CCCCN)n3cc(CCCC(=O)O)nn3)CC2)n1 | - | 59 | - | - | -
CC1Oc2ccccc2N(CC(=O)NCCN2CCOCC2)C1=O (centres undefined) | - | - | - | - | -
Cc1cc(O)cc(C)c1NS(=O)(=O)c1ccc2ccccc2c1 | - | - | - | - | -
COc1ccc(/C=C/C(=O)Nc2cc(C)nn2-c2nc3ccccc3n2Cc2cccc([N+](=O)[O-])c2)cc1 | - | - | 8.6 | - | -
COC(=O)c1sccc1NC(=S)Nc1cccc(F)c1 | - | - | - | - | -
Cc1ccc(-n2nc3c(N4CCC(C(=O)NCc5ccccc5C)CC4)nnc(C)c3c2C)cc1 | - | - | 9.6 | - | -
C#CCOCCOCCOCCNc1nc(N2CCN(C(=O)CCCCCCCCCCNC(=O)[C@H]([C@@H](C)CC)n3cc(CCCCCN)nn3)CC2)nc(N2CCN(C(=O)CCCCCCCCCCNC(=O)[C@H](CO)n3cc(CCCCCN)nn3)CC2)n1 | 39 | 61 | - | - | -
N#Cc1cccc2c1-c1ccccc1/C2=N/NC(N)=S | - | - | 17 | - | -
O=C(CCc1c[nH]c2ccccc12)N1CCN(c2ccc(O)cc2)CC1 | - | - | - | - | -
CCOc1ccc(/C=C/C(=O)Nc2ccc(OC)cc2[N+](=O)[O-])cc1 | - | - | 34 | - | -
O=C(c1cccc(Cl)c1)c1nn(-c2ccccc2)c(=O)cc1C(F)(F)F | - | - | 8.5 | - | -
COC(=O)Cn1c(=NC(=O)c2cc(-c3cccs3)nc3ccccc23)sc2cc(S(N)(=O)=O)ccc21 | 26 | - | - | - | -
Cc1cccc(C)c1NC(=O)C1(C)CN(S(C)(=O)=O)CC(=O)N1CC(F)(F)F (centres undefined) | - | . | . | . | .
CCC(=O)N/N=C/c1ccc(-c2ccc([N+](=O)[O-])cc2)o1 | - | - | - | - | -
O=C(NC1CCC(O)CC1)c1cccc2cccnc12 (centres undefined) | - | - | - | - | -
COc1ccc(O)c(/C=C(\C#N)C(=O)Nc2ccccn2)c1 | - | - | - | - | -
O=C1C(Cl)=C(Nc2ccc3cn[nH]c3c2)C(=O)c2ccccc21 | 29 | - | - | 104 | -
C#CCN1C=CC(=O)[C@@H](OC(=O)Nc2ccc(C)cc2)[C@H]1c1ccccc1Br | - | - | - | - | -
CCSc1nc2ccccc2c(=O)n1C1CCOC(C)(C)C1 (centres undefined) | - | - | - | - | -
O=C(Cn1ccc2ccccc2c1=O)NCCC(=O)Nc1cccc(Cl)c1 | - | - | - | - | -
COC(=O)c1[nH]c2ccccc2c1NC(=O)/C=C/c1ccc2c(c1)OCO2 | - | - | 8.4 | - | -
N#Cc1cccc(N=c2ssnc2Cl)c1 | . | 80 | . | - | .
Cc1ccc(N(CC(=O)NC2CCCC2)C(=O)c2nsc(Cl)c2Cl)cc1 | - | - | - | - | -
CC(C)(C)c1nn(-c2ccccc2)c2[nH]c(=O)c(C=O)cc12 | - | - | - | 55 | -
Cc1ccc(S(=O)(=O)/N=C2\C=C(Nc3ccc(O)cc3)C(=O)c3ccccc32)cc1 | - | 111 | - | 74 | -
CN/C=C1\C(=O)C(C)(C)Oc2ccc3ccc(=O)oc3c21 | - | - | - | - | -
CC1(c2ccccc2)NC(=O)N(CC(=O)NCC2CCCO2)C1=O (centres undefined) | - | - | - | - | -
Cc1ccccc1OCC(O)Cn1c(=N)n(Cc2ccccc2)c2ccccc21 (centres undefined) | - | - | 9.1 | - | -

Assay outcomes (PubChem BioAssay)
